In ChEMBL document CHEMBL4304813 (ACS Med Chem Lett, 2019):
Values after ≈ are worked out from the molar mass of the structure shown. Active and inactive are the calls of the source. No cut-off for these calls is given here.

Key:
[1] = Inhibition of Hedgehog signaling pathway in mouse ASZ001 cells assessed as decrease in Gli1 mRNA expression after 48 hrs by qRT-PCR analysis; assay type: cell-based; conditions: ASZ001, 48 h
Outline: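 Hh-dependent murine basal cell carcinoma line ASZ001; read-out is Gli1 mRNA expression. IC50 given as mean ± SEM of at least two separate experiments, each run in triplicate.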

[2] = Microsomal stability in human liver microsomes assessed as half-life at 1 uM in presence of NADPH/phosphate buffer by LC-MS/MS analysis; assay type: ADME, Microsome
[3] = Solubility in PBS at pH 7.4 under shaking condition by HPLC analysis; assay type: physicochemical
[4] = Solubility in PBS at pH 4 under shaking condition by HPLC analysis; assay type: physicochemical
[5] = Microsomal stability in human liver microsomes assessed as intrinsic clearance at 1 uM in presence of NADPH/phosphate buffer by LC-MS/MS analysis; assay type: ADME, Microsome; conditions: read-out: CLH
[6] = Drug metabolism in human liver microsomes assessed as increase in 1-(4-(((2S,4R)-2-(2,4-dichlorophenyl)-2-methyl-1,3-dioxolan-4-yl)methoxy)phenyl)piperazine formation at 1 uM in presence of NADPH by LC-MS/MS analysis; assay type: ADME, Microsome
[7] = Drug metabolism in human liver microsomes assessed as increase in oxidized metabolite formation at 1 uM in presence of NADPH by LC-MS/MS analysis; assay type: ADME, Microsome
[8] = Aqueous solubility of the compound; assay type: physicochemical; conditions: buffer
[9] = Growth inhibition of human HC04 cells assessed as decrease in cell viability after 72 hrs by CellTiter96 AQueous non radioactive cell proliferation assay
Outline: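 HC-04 is a human hepatocyte-derived line rich in drug-metabolizing enzymes. Anti-proliferative activity is reported as GI50.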

[10] = Drug level in human liver microsomes treated with 1-(4-(4-(((2S,4R)-2-(2,4-dichlorophenyl)-2-methyl-1,3-dioxolan-4-yl)methoxy)phenyl)piperazin-1-yl)-3-(3-hydroxyphenyl)propan-1-one formation at 1 uM in presence of NADPH by LC-MS/MS analysis; assay type: ADME, Microsome
[11] = species: Mus musculus; test: Inhibition of Hedgehog signaling pathway in mouse C3H10T1/2 cells assessed as reduction in recombinant mouse sonic hedgehog/oxysterol-induced Gli1 mRNA expression by q-PCR analysis; assay type: cell-based
[12] = Drug level in human liver microsomes treated with 1-(4-(4-(((2S,4R)-2-(2,4-dichlorophenyl)-2-methyl-1,3-dioxolan-4-yl)methoxy)phenyl)piperazin-1-yl)-2-(3-hydroxyphenyl)ethanone assessed as increase in 1-(4-(((2S,4R)-2-(2,4-dichlorophenyl)-2-methyl-1,3-dioxolan-4-yl)methoxy)phenyl)piperazine formation at 1 uM in presence of NADPH by LC-MS/MS analysis; assay type: ADME, Microsome
[13] = system: MEF; test: Inhibition of Hedgehog signaling pathway in Sufu-deficient mouse MEF cells assessed as decrease in Gli1 mRNA expression by q-PCR analysis relative to control; assay type: cell-based
[14] = species: Mus musculus; test: Potency index, ratio of ITZ IC50 to test compound IC50 for inhibition of Hedgehog signaling pathway in mouse ASZ001 cells assessed as decrease in Gli1 mRNA expression after 48 hrs by qRT-PCR analysis; assay type: cell-based

Structure (SMILES) | IC50 [1] [nM] | half-life at 1 µM [2] [min] | microsomal CLint at 1 µM [5] [µL/min/mg] | also measured
C[C@]1(c2ccc(Cl)cc2Cl)OC[C@@H](COc2ccc(N3CCN(C(=O)c4ccc(N)cc4)CC3)cc2)O1 | 280 |  |  | 
C[C@]1(c2ccc(Cl)cc2Cl)OC[C@@H](COc2ccc(N3CCN(C(=O)c4ccc([N+](=O)[O-])cc4)CC3)cc2)O1 | 160 |  |  | 
C[C@]1(c2ccc(Cl)cc2Cl)OC[C@@H](COc2ccc(N3CCN(C(=O)c4ccccn4)CC3)cc2)O1 | 1420 |  |  | 
C[C@]1(c2ccc(Cl)cc2Cl)OC[C@@H](COc2ccc(N3CCN(C(=O)CCc4cccc(O)c4)CC3)cc2)O1 | 81 | 3.2 | 218 | solubility [8]: Soluble; Ratio IC50 [14]: 2; GI50 at 72 h [9]: 13200 nM; inhibition [11]: Active; solubility [3]: 0.03 µM (≈ 0.0171 µg/mL)
C[C@]1(c2ccc(Cl)cc2Cl)OC[C@@H](COc2ccc(N3CCN(C(=O)c4cccnc4)CC3)cc2)O1 | 1300 |  |  | 
C[C@]1(c2ccc(Cl)cc2Cl)OC[C@@H](COc2ccc(N3CCN(C(=O)N/N=C/c4ccc(O)cc4)CC3)cc2)O1 | 960 | 11.4 | 60 | solubility [3]: 0.02 µM (≈ 0.0117 µg/mL); solubility [4]: 0.05 µM (≈ 0.0293 µg/mL)
COc1cccc(CCC(=O)N2CCN(c3ccc(OC[C@@H]4CO[C@](C)(c5ccc(Cl)cc5Cl)O4)cc3)CC2)c1 | 460 |  |  | 
C[C@]1(c2ccc(Cl)cc2Cl)OC[C@@H](COc2ccc(N3CCN(C(=O)CCc4ccc(O)c(O)c4)CC3)cc2)O1 | 89 | 6.6 | 105 | solubility [3]: 0.84 µM (≈ 0.494 µg/mL)
CCC(C)n1ncn(-c2ccc(N3CCN(c4ccc(OCC5COC(Cn6cncn6)(c6ccc(Cl)cc6Cl)O5)cc4)CC3)cc2)c1=O (stereo unspecified) [ITRACONAZOLE] | 140 |  |  | inhibition [11]: Active; inhibition [13]: inactive
C[C@]1(c2ccc(Cl)cc2Cl)OC[C@@H](COc2ccc(N3CCN(C(=O)CCCc4ccc(O)cc4)CC3)cc2)O1 | 470 |  |  | 

Further compounds by falling IC50 [1], results first:

IC50 [1] [nM] | half-life at 1 µM [2] [min] | microsomal CLint at 1 µM [5] [µL/min/mg] | Structure (SMILES) | also measured
870 | 14 | 50 | C[C@]1(c2ccc(Cl)cc2Cl)OC[C@@H](COc2ccc(N3CCN(CCCc4cccc(O)c4)CC3)cc2)O1 | solubility [3]: 0.02 µM (≈ 0.0112 µg/mL); solubility [4]: 0.13 µM (≈ 0.0725 µg/mL)
580 |  |  | C[C@@]1(c2ccc(Cl)cc2Cl)OC[C@@H](COc2ccc(N3CCN(C(=O)N/N=C/c4cccc(O)c4)CC3)cc2)O1 | 
580 |  |  | C[C@]1(c2ccc(Cl)cc2Cl)OC[C@@H](COc2ccc(N3CCN(C(=O)c4ccc(O)cc4)CC3)cc2)O1 | 
570 |  |  | C[C@]1(c2ccc(Cl)cc2Cl)OC[C@@H](COc2ccc(N3CCN(C(=O)c4ccncc4)CC3)cc2)O1 | 
380 | 20.4 | 33.9 | C[C@]1(c2ccc(Cl)cc2Cl)OC[C@@H](COc2ccc(N3CCN(C(=O)Cc4cccc(O)c4)CC3)cc2)O1 | Drug metabolism [6]: Metabolite_Detected; Drug metabolism [7]: Metabolite_Detected
360 |  |  | C[C@]1(c2ccc(Cl)cc2Cl)OC[C@@H](COc2ccc(N3CCN(C(=O)/C=C/c4ccc(O)cc4)CC3)cc2)O1 | 
260 | 15.9 | 43 | C[C@]1(c2ccc(Cl)cc2Cl)OC[C@@H](COc2ccc(N3CCN(C(=O)c4cccc(O)c4)CC3)cc2)O1 | 
260 |  |  | C[C@]1(c2ccc(Cl)cc2Cl)OC[C@@H](COc2ccc(N3CCN(C(=O)CCc4ccc(O)cc4)CC3)cc2)O1 | 
230 |  |  | C[C@]1(c2ccc(Cl)cc2Cl)OC[C@@H](COc2ccc(N3CCN(C(=O)CCc4ccccc4)CC3)cc2)O1 | 
220 |  |  | C[C@]1(c2ccc(Cl)cc2Cl)OC[C@@H](COc2ccc(N3CCN(C(=O)/C=C/c4cccc(O)c4)CC3)cc2)O1 | 
120 |  |  | C[C@]1(c2ccc(Cl)cc2Cl)OC[C@@H](COc2ccc(N3CCN(C(=O)N/N=C/c4cccc(O)c4)CC3)cc2)O1 | 
22 | 50.7 | 13.7 | C[C@]1(c2ccc(Cl)cc2Cl)OC[C@@H](COc2ccc(N3CCNCC3)cc2)O1 | solubility [8]: Soluble; GI50 at 72 h [9]: 27300 nM; Drug uptake [10]: Active; inhibition [11]: Active; Drug uptake [12]: Active; inhibition [13]: inactive
